In ChEMBL document CHEMBL4038284, “Synthesis of novel quinoline-based 4,5-dihydro-1H-pyrazoles as potential anticancer, antifungal, antibacterial and antiprotozoal agents” (Eur J Med Chem, 2017):
Converted amounts (≈) assume the structure as drawn.

Tests used:
Klebsiella pneumoniae [1] = experiment: Antibacterial activity against ESBL positive Klebsiella pneumoniae ATCC 700603 after 24 hrs by resazurin dye based microdilution assay; assay type: functional; conditions: Klebsiella pneumoniae, 700603, 24 h
Summary of the method: (§1)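 MIC taken as the lowest concentration giving visible inhibition and/or by resazurin (1 mg/mL). Gentamicin was the control. Run in duplicate, repeated at least three times.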

Klebsiella pneumoniae [2] = experiment: Antibacterial activity against carbapenemase positive Klebsiella pneumoniae BAA 1705 after 24 hrs by resazurin dye based microdilution assay; assay type: functional; conditions: BAA 1705, 24 h; summary of the method: as §1
Leishmania panamensis = experiment: Antileshmanial activity against EpiR/GFP fused Leishmania panamensis MHOM/CO/87/UA140 intracellular amastigotes infected in human […] cells after 72 hrs by flow cytometric method; assay type: functional, cell-based; conditions: MHOM/CO/87/UA140, 72 h
Summary of the method: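 PMA-treated U-937 cells (3 × 10^5 cells/mL) infected with stationary-phase GFP L. panamensis promastigotes (15:1), 3 h at 34 °C, then washed. After 24 h, compounds added at 50, 12.5, 3.125 and 0.78 µg/mL for 72 h at 37 °C. EC50 by Probit; triplicate, two experiments.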

Candida albicans [3] = experiment: Antifungal activity against Candida albicans ATCC 10231 incubated for 48 hrs under dark condition by broth microdilution method; assay type: functional; conditions: ATCC 10231, 48 h
Summary of the method: (§2)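 CLSI M27-A3 broth microdilution in RPMI-1640, DMSO ≤1%, compounds at 250-0.98 µg/mL final. Inoculum 1-5 × 10^3 CFU/mL. Incubated 48 h at 30 °C in a moist dark chamber, read at OD405. MIC80 and MIC50 taken from % inhibition dose-response curves (mean ± SEM, triplicate). Amphotericin B was the positive control.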

Cryptococcus neoformans [4] = experiment: Antifungal activity against Cryptococcus neoformans ATCC 32264 incubated for 48 hrs under dark condition by broth microdilution method; assay type: functional; conditions: ATCC 32264, 48 h; summary of the method: as §2
Candida albicans [5] = experiment: Growth inhibition of Candida albicans ATCC 10231 at 250 ug/ml incubated for 48 hrs under dark condition by broth microdilution method relative to control; assay type: functional; conditions: ATCC 10231, 48 h, read-out: GI
Summary of the method: (§3)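 CLSI M27-A3 broth microdilution in RPMI-1640, DMSO ≤1%. Inoculum 1-5 × 10^3 CFU/mL. Incubated 48 h at 30 °C, dark. % inhibition = 100 − (OD405 test − sterility control)/(OD405 growth control − sterility control), with growth and sterility control wells. Triplicate.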

Candida albicans [6] = experiment: Growth inhibition of Candida albicans ATCC 10231 at 125 ug/ml incubated for 48 hrs under dark condition by broth microdilution method relative to control; assay type: functional; conditions: ATCC 10231, 48 h, read-out: GI; summary of the method: as §3
Candida albicans [7] = experiment: Growth inhibition of Candida albicans ATCC 10231 at 62.5 ug/ml incubated for 48 hrs under dark condition by broth microdilution method relative to control; assay type: functional; conditions: ATCC 10231, 48 h, read-out: GI; summary of the method: as §3
Candida albicans [8] = experiment: Growth inhibition of Candida albicans ATCC 10231 at 31.25 ug/ml incubated for 48 hrs under dark condition by broth microdilution method relative to control; assay type: functional; conditions: ATCC 10231, 48 h, read-out: GI; summary of the method: as §3
Candida albicans [9] = experiment: Growth inhibition of Candida albicans ATCC 10231 at 15.62 ug/ml incubated for 48 hrs under dark condition by broth microdilution method relative to control; assay type: functional; conditions: ATCC 10231, 48 h, read-out: GI; summary of the method: as §3
Candida albicans [10] = experiment: Growth inhibition of Candida albicans ATCC 10231 at 7.8 ug/ml incubated for 48 hrs under dark condition by broth microdilution method relative to control; assay type: functional; conditions: ATCC 10231, 48 h, read-out: GI; summary of the method: as §3
Candida albicans [11] = experiment: Growth inhibition of Candida albicans ATCC 10231 at 3.4 ug/ml incubated for 48 hrs under dark condition by broth microdilution method relative to control; assay type: functional; conditions: ATCC 10231, 48 h, read-out: GI
Cryptococcus neoformans [12] = experiment: Growth inhibition of Cryptococcus neoformans ATCC 32264 at 250 ug/ml incubated for 48 hrs under dark condition by broth microdilution method relative to control; assay type: functional; conditions: ATCC 32264, 48 h, read-out: GI; summary of the method: as §3
Cryptococcus neoformans [13] = experiment: Growth inhibition of Cryptococcus neoformans ATCC 32264 at 125 ug/ml incubated for 48 hrs under dark condition by broth microdilution method relative to control; assay type: functional; conditions: ATCC 32264, 48 h, read-out: GI; summary of the method: as §3
Cryptococcus neoformans [14] = experiment: Growth inhibition of Cryptococcus neoformans ATCC 32264 at 62.5 ug/ml incubated for 48 hrs under dark condition by broth microdilution method relative to control; assay type: functional; conditions: ATCC 32264, 48 h, read-out: GI; summary of the method: as §3
Cryptococcus neoformans [15] = experiment: Growth inhibition of Cryptococcus neoformans ATCC 32264 at 31.25 ug/ml incubated for 48 hrs under dark condition by broth microdilution method relative to control; assay type: functional; conditions: ATCC 32264, 48 h, read-out: GI; summary of the method: as §3
Cryptococcus neoformans [16] = experiment: Growth inhibition of Cryptococcus neoformans ATCC 32264 at 15.62 ug/ml incubated for 48 hrs under dark condition by broth microdilution method relative to control; assay type: functional; conditions: ATCC 32264, 48 h, read-out: GI; summary of the method: as §3
Cryptococcus neoformans [17] = experiment: Growth inhibition of Cryptococcus neoformans ATCC 32264 at 7.8 ug/ml incubated for 48 hrs under dark condition by broth microdilution method relative to control; assay type: functional; conditions: ATCC 32264, 48 h, read-out: GI; summary of the method: as §3
Cryptococcus neoformans [18] = experiment: Growth inhibition of Cryptococcus neoformans ATCC 32264 at 3.4 ug/ml incubated for 48 hrs under dark condition by broth microdilution method relative to control; assay type: functional; conditions: ATCC 32264, 48 h, read-out: GI
Staphylococcus aureus [19] = experiment: Antibacterial activity against methicillin-sensitive Staphylococcus aureus ATCC 25923 after 24 hrs by resazurin dye based microdilution assay; assay type: functional; conditions: ATCC 25923, 24 h; summary of the method: as §1
Staphylococcus aureus [20] = experiment: Antibacterial activity against methicillin-resistant Staphylococcus aureus ATCC 43300 after 24 hrs by resazurin dye based microdilution assay; assay type: functional; conditions: ATCC 43300, 24 h
Summary of the method: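 Broth microdilution in Mueller Hinton broth, inoculum 5 × 10^5 – 8 × 10^5. Compound stocks diluted in MHB with 5% DMSO and 0.1% Tween 80. Incubation 24 h at 35-37 °C. MIC is the lowest concentration with visible growth inhibition and/or by resazurin (1 mg/mL) read-out. Gentamicin as control. Run in duplicate, replicated at least three times.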

Staphylococcus aureus [21] = experiment: Antibacterial activity against vancomycin-intermediate Staphylococcus aureus after 24 hrs by resazurin dye based microdilution assay; assay type: functional; summary of the method: as §1
Escherichia coli = experiment: Antibacterial activity against Escherichia coli ATCC 25922 after 24 hrs by resazurin dye based microdilution assay; assay type: functional; conditions: ATCC 25922, 24 h; summary of the method: as §1
Pseudomonas aeruginosa = experiment: Antibacterial activity against Pseudomonas aeruginosa ATCC 27853 after 24 hrs by resazurin dye based microdilution assay; assay type: functional; conditions: ATCC 27853, 24 h; summary of the method: as §1
Neisseria gonorrhoeae = experiment: Antibacterial activity against beta lactamase positive Neisseria gonorrhoeae ATCC 31426 by oxidase test; assay type: functional
Summary of the method: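 Agar dilution MIC on GC agar with 1% isovitalex containing increasing compound concentrations. Plates inoculated with about 1×10^4 CFU (5 µL). MIC is the lowest concentration that inhibited growth, with growth confirmed by oxidase test. Run in duplicate, repeated at least three times.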

Plasmodium falciparum = experiment: Antiplasmodial activity against chloroquine-sensitive Plasmodium falciparum 3D7 assessed as reduction in parasitic LDH activity after 48 hrs by Malstat reagent based […] method; assay type: functional; conditions: 3D7, 48 h
Summary of the method: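 Unsynchronized P. falciparum 3D7 at 0.5% parasitemia and 1% hematocrit in RPMI with 3% Albumax II. Exposed to 100, 25, 6.25 and 1.56 µg/mL for 48 h at 37 °C under 90% N2/5% CO2/5% O2. After three freeze-thaw cycles, LDH measured with Malstat and NBT/PES, 1 h in the dark, read at 650 nm. IC50 by Probit; triplicate, ≥2 experiments.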

U-937 = experiment: Cytotoxicity against human U937 cells after 72 hrs by MTT assay; assay type: cell-based; conditions: u-937, 72 h
Summary of the method: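 Exponentially growing U-937 at 1 × 10^5 cells/mL in RPMI-1640 with 10% FBS were exposed to 200, 50, 12.5 and 3.125 µg/mL for 72 h at 37 °C, 5% CO2. MTT for 3 h, stopped with isopropanol/SDS, formazan read at 570 nm, blank-corrected. LC50 by Probit from % viability against untreated cells. Triplicate, at least two independent experiments.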

Trypanosoma cruzi = experiment: Antitrypanosomal activity against Trypanosoma cruzi Tulahuen intracellular amastigote harboring LacZ infected in human U937 cells after 72 hrs by CPRG/Nonidet reagent based spectrophotometric method; assay type: functional, cell-based; conditions: U-937, 72 h
Summary of the method: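 U-937 cells at 2.5 × 10^5 cells/mL in RPMI-1640 with 10% serum and 0.1 µg/mL PMA were infected with β-galactosidase-transfected Tulahuen epimastigotes at 5 parasites per cell. Infected cells were exposed to 50, 12.5, 3.125 and 0.78 µg/mL for 72 h. CPRG (100 uM) and 0.1% Nonidet P-40 were added for 3 h, read at 570 nm. EC50 by Probit. Triplicate, at least two experiments; benznidazole as reference.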

Compound: COc1ccc(C2=NN(C(C)=O)C(c3cccc(Nc4ccnc5cc(Cl)ccc45)c3)C2)cc1 (stereo not given)
- MIC (Klebsiella pneumoniae [1]): > 1000 µg/mL
- MIC (Klebsiella pneumoniae [2]): > 1000 µg/mL
- EC50 (Leishmania panamensis): 2.98 µg/mL (≈ 6.33 µM)
- MIC50 (Candida albicans [3]): ≥ 250 µg/mL
- MIC80 (Candida albicans [3]): ≥ 250 µg/mL
- MIC50 (Cryptococcus neoformans [4]): 250 µg/mL (≈ 531 µM)
- MIC80 (Cryptococcus neoformans [4]): ≥ 250 µg/mL
- inhibition of growth at 250 µg/mL (Candida albicans [5]): 37.5%
- inhibition of growth at 125 µg/mL (Candida albicans [6]): 33.4%
- inhibition of growth at 62.5 µg/mL (Candida albicans [7]): 20.4%
- inhibition of growth at 31.25 µg/mL (Candida albicans [8]): 16.9%
- inhibition of growth at 15.62 µg/mL (Candida albicans [9]): 14.2%
- inhibition of growth at 7.8 µg/mL (Candida albicans [10]): 7.64%
- inhibition of growth at 3.4 µg/mL (Candida albicans [11]): 6.14%
- inhibition of growth at 250 µg/mL (Cryptococcus neoformans [12]): 72.2%
- inhibition of growth at 125 µg/mL (Cryptococcus neoformans [13]): 45%
- inhibition of growth at 62.5 µg/mL (Cryptococcus neoformans [14]): 22.4%
- inhibition of growth at 31.25 µg/mL (Cryptococcus neoformans [15]): 20.2%
- inhibition of growth at 15.62 µg/mL (Cryptococcus neoformans [16]): 13.9%
- inhibition of growth at 7.8 µg/mL (Cryptococcus neoformans [17]): 7.99%
- inhibition of growth at 3.4 µg/mL (Cryptococcus neoformans [18]): 4.82%
- MIC (Staphylococcus aureus [19]): > 1000 µg/mL
- MIC (Staphylococcus aureus [20]): > 1000 µg/mL
- MIC (Staphylococcus aureus [21]): > 1000 µg/mL
- MIC (Escherichia coli): > 1000 µg/mL
- MIC (Pseudomonas aeruginosa): > 1000 µg/mL
- MIC (Neisseria gonorrhoeae): > 1000 µg/mL
- EC50 (Plasmodium falciparum): 13.8 µg/mL (≈ 29.3 µM)
- LC50 (U-937): 4.9 µg/mL (≈ 10.4 µM)
- EC50 (Trypanosoma cruzi): 3.44 µg/mL (≈ 7.3 µM)
